# This is a sample that favours compounds with a hit; in the whole collection about 2.6% have one here.
# SENP6 block: inhibitors of human SENP6 protease; Q9GZR1; Recombinant SENP6 catalytic domain, aminoluciferin luminescence; inhibition, % at 10 µM; hit rate 1.8% among 330,000; AID 2599;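 active means inhibition above about 50% at the single tested dose, limit read from the data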;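 further: plate controls were DMSO wells with enzyme for no effect and DMSO wells lacking enzyme for full effect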
# UCH37 DUB inh: blocks the human deubiquitinase UCH37; Q9Y5K5; purified proteasome/UCH37, Ub-AMC cleavage fluorescence; inhibition, % (concentration not given with the values); hit rate 0.33% among 330,000;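 active means mean inhibition over replicate wells above about 20%, limit read from the data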;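 further: 0% = compound-free wells with enzyme and 100% = wells lacking proteasome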
#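 Material: Human UCH37 enzyme supplied as purified proteasome complex | Schedule: 30 min compound-proteasome preincubation then 25 min substrate reaction, room temperature | Detection: AMC fluorescence from Ub-AMC cleavage, excitation 355 nm, emission 460 nm | Benchmarks: Wells without proteasome as full block, compound-free enzyme plus substrate as uninhibited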
# SENP7 block: SENP7 protease inhibition; recombinant SENP7, Z-RLRGG-aminoluciferin luminescence, 40 min; hit rate 1.5% among 330,000; inhibition, % at 5 µM; Q9BQF6;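 active means inhibition above about 50% at the single test dose, limit read from the data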;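 further: plate controls were DMSO with enzyme for no effect and no enzyme buffer wells for full effect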
# Target sequence (Q9BQF6 706-1050 limits assumed): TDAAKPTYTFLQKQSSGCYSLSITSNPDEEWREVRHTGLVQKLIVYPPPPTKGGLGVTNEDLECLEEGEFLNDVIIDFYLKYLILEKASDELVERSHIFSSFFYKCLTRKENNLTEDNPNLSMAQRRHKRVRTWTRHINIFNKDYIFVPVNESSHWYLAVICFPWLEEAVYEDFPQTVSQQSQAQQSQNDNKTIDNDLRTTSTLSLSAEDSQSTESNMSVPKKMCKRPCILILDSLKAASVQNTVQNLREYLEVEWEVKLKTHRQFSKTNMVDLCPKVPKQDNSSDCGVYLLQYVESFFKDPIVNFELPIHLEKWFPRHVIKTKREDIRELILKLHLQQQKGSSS
# SENP8 block-1: SENP8 protease inhibition | hit rate 1.2% among 330,000 | purified SENP8, Z-RLRGG-aminoluciferin cleavage, luminescence | inhibition, % at 10 µM | Q96LD8; in the data active means inhibition above about 50%
# Target sequence (Q96LD8 whole entry, looked up): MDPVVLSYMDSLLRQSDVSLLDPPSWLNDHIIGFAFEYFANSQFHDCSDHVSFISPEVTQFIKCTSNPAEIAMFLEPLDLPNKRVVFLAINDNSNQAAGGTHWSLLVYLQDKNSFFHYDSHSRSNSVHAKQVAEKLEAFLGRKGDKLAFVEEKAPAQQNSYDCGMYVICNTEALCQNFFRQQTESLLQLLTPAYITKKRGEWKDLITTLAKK
# SENP8 block-2: SENP8 (human) protease inhibition; hit rate 0.64% among 360,000; inhibition, % at 20 µM; recombinant SENP8, Nedd8 substrate fluorescence; Q96LD8; in the data active means inhibition mostly above about 40%, no sharp cut-off; inactive means mostly below about 27%
# SENP1 inh: SENP1 (human) catalytic domain inhibition; recombinant SENP1 catalytic domain, CyPet-SUMO1-YPet FRET cleavage; inhibition, % at 10 µM; hit rate 0.21% among 360,000; AID 624204;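 active means inhibition at least 30% at 10 µM, raw YFP signal under a set limit, fluorescence ratio 0.5 to 1.5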;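 further: 0% = enzyme with DMSO and 100% = no enzyme wells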
#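 material = recombinant human SENP1 catalytic domain, His6-tagged | quantity = 20 pM enzyme | reagent = 25 nM SUMO1 FRET substrate | compound dosing = 10 µM single point, 0.5% DMSO | timing = 50 min enzyme reaction, room temperature, light-protected | detection = FRET, CFP and YFP emission | control set = no-enzyme low, enzyme-DMSO high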
# Active calls of the source: *; i = inactive; / = not tested or not shown.
SMILES,SENP6 block,UCH37 DUB inh,SENP7 block,SENP8 block-1,SENP8 block-2,SENP1 inh
Cc1ccc(C(=O)OCC(=O)NC2CCCCC2)o1,12,/,-2,-3,11,1
O=C(NN1C(=O)/C(=C/c2ccc(O)c([N+](=O)[O-])c2)SC1=S)c1ccccc1Cl,-18,24*,7,4,24,32*
Nc1ccc(Oc2ccc3nc(-c4ccccc4)c(-c4ccc([N+](=O)[O-])cc4)nc3c2)cc1,-9,9,11,-6,43*,3
CC(=O)N(C)C1=C(O)c2ccccc2C(=O)C1=O,15,9,14,-1,85*,3
CC(=O)N1CCc2cc(N=NC3=C(O)CC(C)(C)CC3=O)ccc21,6,24*,9,3,24,67*
Cc1ccccc1NC(=O)CC1SC(=O)N(c2ccccc2)C1=O (centres undefined),-1,4,8,-8,55*,8
COc1nsnc1NS(=O)(=O)c1ccc(NC(=S)NC(=O)c2ccncc2)cc1,0,1,19,8,25,-2
CCOC(=O)C1=C(O)/C(=C/c2ccc(-c3ccccc3C(=O)O)o2)SC1=Nc1ccc(OC)cc1,/,24*,/,/,-77,-22
Cc1cccc(C=NNC(=O)c2cc(Br)ccc2O)n1,/,6,/,/,/,/
CN1C(=O)/C(=C2\SC(N)=NC2=O)c2ccccc21,-9,/,-6,8,43*,1
O=C(CNc1ccc(F)cc1)c1ccccc1,65*,-1,19,32,21,1
CN(C)c1ccc(C=NNC(=O)C[n+]2ccccc2)cc1,/,15,/,/,/,/
Cc1[nH]n(-c2ccccc2)c(=O)c1N=Nc1nccs1,40,21*,35,15,56*,2
Cc1c(N2C(=O)/C(=C/c3ccccc3)SC2=S)c(=O)n(-c2ccccc2)n1C,-10,9,13,1,24,0
c1ccc(-c2nnc(NC3=NCCC3)o2)cc1,7,0,43,37,24,2
CC1=C(C)C(=NOC(=O)/C=C/c2ccccc2)C=CC1=O,/,7,/,/,/,/
CC1CC(=NNC(=O)c2ccc(CSc3nc4ccccc4[nH]3)cc2)CC(C)(C)C1 (centres undefined),/,2,/,/,/,/
CNC(=S)N=Nc1c(O)[nH]c2ccc(C(C)C)cc12,/,7,/,/,44*,2
O=S1(=O)CCN(Cc2csc(-c3cccs3)n2)CC1,25,4,46,11,-37,-1
Cc1ccc(-n2nnc(-c3cccnc3)n2)cc1,30,-15,17,22,5,1
COC/C=C/C1=CC2=CC(=O)C(C)(OC(=O)c3cnc4ccccc4n3)C(=O)C2=CN1CC(C)C (centres undefined),20,3,-4,-4,54*,-11
O=C1/C(=C\c2ccc(O)cc2)SC(=S)N1c1cccnc1,38,/,14,5,22,81*
O=C(COC(=O)c1ccc(O)cc1)c1ccc2c(c1)OCCO2,87*,3,57*,70*,-1,-1
NC(=O)CCn1c(C(=O)c2ccc(Cl)cc2)c2ccccc2[n+]1[O-],-6,28*,-4,4,31,2
O=C(Cn1nnc2ccccc21)NN=C/C=C/c1ccccc1,/,2,/,/,/,/
SMILES,SENP6 block,UCH37 DUB inh,SENP7 block,SENP8 block-1,SENP8 block-2,SENP1 inh
Oc1cccc(C=NN2CCN(c3ccccn3)CC2)c1,/,6,/,/,/,/
O=C(/C=C/c1ccc(F)cc1)c1ccc(N2CCOCC2)cc1,80*,3,78*,41,-10,3
O=C(Nc1ccc2oc(-c3ccccc3F)nc2c1)c1ncn[nH]1,82*,/,81*,51*,i,2
O=C1C2C3C=CC(C3)C2C(=O)N1Cc1ccccc1 (centres undefined),-14,5,7,-6,6,2
COc1ccc2nc(NC(=O)c3ccc4ncsc4c3)sc2c1,-16,-82,-12,-9,-337,-167
O=[N+]([O-])c1cc(C=NOCc2c(Cl)cccc2Cl)ccc1N1CCOCC1,/,3,/,/,/,/
Cc1ccc(CC(=O)Nc2ccc(C(=O)N3CCCCC3)cc2)cc1,-14,/,10,-7,5,2
COC1=C(C)C(=O)C2=C(C1=O)C1C3CC4=C(C(=O)C(OC)=C(C)C4=O)C(CNC(=O)C(C)=O)N3C(C#N)C(C2)N1C (centres undefined),/,/,/,/,55*,3
O=c1c2ccccc2sc2c(CO)ccc(NCCN3CCCCC3)c12,/,/,/,/,41*,27
Nc1n[nH]c(N)c1N=Nc1cccc(C(F)(F)F)c1,1,11,-1,-18,44*,3
COc1cccc(C2=N/C(=C\N(C)C)C(=O)O2)c1,4,25*,-2,-11,7,0
Cc1cc(NC2=CC(=O)C(=O)c3ccccc32)no1,/,/,/,/,-236,4
O=C(CCc1ccc(S(=O)(=O)N2CCOCC2)cc1)N/N=C/c1ccc(F)cc1F,8,/,-3,-1,11,1
COC/C=C/C1=CC2=CC(=O)C(C)(OC(=O)c3cnc4ccccc4n3)C(=O)C2=CN1c1ccc(CO)cc1 (centres undefined),-55,/,12,-3,/,/
Nc1nc(-c2ccccc2)c(-c2ccccc2)s1,3,2,-1,4,-48,1
CC(=O)N(/N=C1\Sc2ccccc2C1=O)c1ccccc1,/,/,/,/,74*,7
CN(C)Cc1cc(O)c(CN(C)C)cc1O,32,-1,-2,7,55*,32*
Nc1ccc2c(c1)Cc1cc([N+](=O)[O-])ccc1-2,-7,29*,-9,-14,6,-25
CC(=NN=C(N)c1nonc1N)c1ccc2c(c1)OCO2,/,6,/,/,/,/
CCCCC[n+]1ccn(C2=C([O-])c3ccccc3C(=O)/C2=N\S(=O)(=O)c2ccc(Cl)cc2)c1,47,/,19,19,71*,-3
O=C(NCc1ccccc1)C(=O)Nc1cccc(C(=O)O)c1,93*,0,93*,84*,23,0
CCn1nc(C)c(C=NNC(=O)c2nc3nc(C)cc(C)n3n2)c1C,/,3,/,/,/,/
CCOC(=O)c1ccc(N/C=C\C(=O)c2cccc(OC)c2)cc1,-5,-18,86*,66*,-259,-134
Oc1ccc(N=Nc2nc(-c3ccccc3)c(-c3ccccc3)[nH]2)cc1,-5,10,-1,-9,32,39*
CCOC(=O)C(=NNc1cccc(Cl)c1)Sc1nnc(-c2ccc(OC)cc2)n1C,/,0,/,/,/,/
SMILES,SENP6 block,UCH37 DUB inh,SENP7 block,SENP8 block-1,SENP8 block-2,SENP1 inh
COc1ccc2ccccc2c1C1CC(=O)N2CN(C)CSC2=C1C#N (centres undefined),14,6,-1,4,42*,2
O=C(NN=Cc1sc(=O)[nH]c1-[n+]1ccc2ccccc2c1)c1ccccc1[O-],/,14,/,/,/,/
c1ccc2sc(SCc3ccc(-c4nnco4)cc3)nc2c1,96*,0,89*,89*,-9,-1
CCc1ccc(OCC(=O)NN=C2CC(=O)c3ccccc32)cc1,/,8,/,/,/,/
C=CCn1c(=C2C(=O)N(CC)C(=S)N2c2ccccc2)sc(=C2SC(C)=C(C)N2CC)c1=O,/,5,/,/,/,/
COc1ccc(C=C2c3ccccc3C(=O)c3ccccc32)c(OC)c1,-26,/,-1,-9,26,2
Cc1cc(SCC(=O)N/N=C/c2ccc(O)c(O)c2O)c(C)cc1Br,1,/,3,-3,35*,2
CCOC(=O)NC(=O)/C(C#N)=N\Nc1ccc(Cl)cc1,-8,/,-9,-4,43*,1

# Source: PubChem BioAssay (several laboratories)
